Test results: article PMC6753935 (Journal of Clinical and Translational Science, 2019)

System: human platelets in platelet-rich plasma (PRP)
Assay: In vitro platelet aggregation in PRP of healthy human volunteers
Type: cell-based
Conditions: aspirin 0.83 mM, arachidonic acid 1.5 mM, citrated PRP
Method in brief: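 Healthy donors' venous blood was anticoagulated with citrate (0.38% final), PPACK (0.1 or 0.3 mM final) or heparin (15.8 USP U/ml). PRP was spun at 650 × g for 4 min at room temperature. Aspirin 0.83 mM final for 10 min, then test compound (0.01–3 µM final) for 20 min. Aggregation induced by arachidonic acid 1.5 mM or ADP 5 µM. IC50 from initial-slope inhibition by Hill-equation fit.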

In the case of CC(=O)Oc1ccccc1C(=O)O [Aspirin, acetyl salicylic acid, reference compound], the “Effect on arachidonic-acid-induced platelet aggregation” value is reported as “eliminated”.
